According to paper PMC5319884 (Biochemistry, 2017):
Entries after “also recorded” stand apart in the source; their conditions may differ. Where two headings read alike, the source gives them in different places.

How the values were obtained:
Type in all cases: biochemical
hGOAT [1] = molecular target: T1, hGOAT (Homo sapiens, UniProt Q96T53); assay: in vitro hGOAT octanoylation activity assay
T1 sequence (Q96T53 1-435): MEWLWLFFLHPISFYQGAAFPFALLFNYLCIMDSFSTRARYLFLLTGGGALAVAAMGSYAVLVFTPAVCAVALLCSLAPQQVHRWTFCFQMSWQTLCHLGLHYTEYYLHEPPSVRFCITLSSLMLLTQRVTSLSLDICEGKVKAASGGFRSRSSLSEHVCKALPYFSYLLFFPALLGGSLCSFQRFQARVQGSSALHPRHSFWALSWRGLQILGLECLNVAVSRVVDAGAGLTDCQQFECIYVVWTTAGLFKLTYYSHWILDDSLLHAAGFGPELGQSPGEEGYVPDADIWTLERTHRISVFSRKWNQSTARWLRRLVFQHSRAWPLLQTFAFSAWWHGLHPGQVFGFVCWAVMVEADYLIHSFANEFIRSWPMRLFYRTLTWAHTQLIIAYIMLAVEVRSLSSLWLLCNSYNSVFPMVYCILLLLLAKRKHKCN
In short: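 hGOAT was expressed in Sf9 cell membrane fractions, homogenized by needle, and ~100 μg membrane protein was preincubated 30 min at room temperature with 1 μM MAFP and test compound or vehicle (DMSO or ethanol) in 50 mM HEPES pH 7.0. Reactions were started with 500 μM octanoyl-CoA and 1.5 μM acrylodan-labeled peptide, run 3 h at room temperature in the dark, acid/isopropanol-stopped, TCA-clarified and analysed by reverse-phase HPLC. Percent activity was taken as octanoylated/total peptide fluorescence relative to vehicle, from three independent determinations.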

hGOAT [2] = molecular target: T1, hGOAT; assay: inhibitor reversibility; details: pretreatment at 3 x IC50, 10-fold dilution
In short: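 Undiluted homogenised Sf9 membrane containing hGOAT (~7 μg/μL protein) was preincubated 30 min at RT with 10 μM MAFP and inhibitor or vehicle (DMSO or ethanol). It was then diluted 10-fold into 50 mM HEPES pH 7.0 with 500 μM octanoyl CoA, 1.5 μM GSSFLC-acrylodan, and either vehicle or inhibitor at the same final level as in preincubation. Reactions ran 3 h at RT in the dark, followed by RP-HPLC quantitation of octanoylated peptide.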

hGOAT [3] = molecular target: T1, hGOAT; assay: inhibitor time dependence with hGOAT; details: preincubation 5-60 min, 10 min reaction, 30 μM CDDO-EA
In short: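 hGOAT Sf9 membranes (~100 μg protein) were first preincubated 30 min at RT with 1 μM MAFP in 50 mM HEPES pH 7.0. Inhibitor or vehicle was then added for 5, 10, 30 or 60 min before starting with 500 μM octanoyl CoA and 1.5 μM GSSFLC-acrylodan. The reaction ran only 10 min at RT in the dark, then was stopped and analysed by RP-HPLC. % activity versus vehicle and IC50 were derived per preincubation time; minimum of three measurements.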

mGOAT = molecular target: T2, mGOAT (Mus musculus, UniProt P0C7A3); assay: in vitro mGOAT octanoylation activity assay; details: side-by-side assay, mGOAT IC50 higher than hGOAT
T2 sequence (P0C7A3 1-435): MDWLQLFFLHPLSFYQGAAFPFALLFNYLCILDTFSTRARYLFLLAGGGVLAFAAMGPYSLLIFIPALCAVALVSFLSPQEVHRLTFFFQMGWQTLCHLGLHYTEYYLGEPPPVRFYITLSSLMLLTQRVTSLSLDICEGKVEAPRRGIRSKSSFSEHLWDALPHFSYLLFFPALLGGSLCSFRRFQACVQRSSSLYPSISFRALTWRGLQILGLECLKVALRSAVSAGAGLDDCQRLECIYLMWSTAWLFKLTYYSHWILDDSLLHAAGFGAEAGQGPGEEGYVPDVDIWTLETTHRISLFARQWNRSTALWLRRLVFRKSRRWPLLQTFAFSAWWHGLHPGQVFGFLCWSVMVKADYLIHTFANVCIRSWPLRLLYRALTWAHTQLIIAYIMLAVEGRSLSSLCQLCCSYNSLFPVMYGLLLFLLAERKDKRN
In short: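 mGOAT and hGOAT were expressed in Sf9 insect-cell membrane fractions, which were thawed on ice and homogenised through an 18-gauge needle. About 100 μg membrane protein was preincubated 30 min at room temperature with 1 μM MAFP plus inhibitor or vehicle (DMSO or ethanol) in 50 mM HEPES pH 7.0.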

| Molecule | inhibition of hGOAT activity (hGOAT [1]) | reversibility of hGOAT inhibition (hGOAT [2]) | inhibition of hGOAT activity (hGOAT [1]; at concentrations up to 100 μM) | further results |
| --- | --- | --- | --- | --- |
| COC(=O)[C@]12CCC(C)(C)C[C@H]1[C@H]1C(=O)C=C3[C@@]4(C)C=C(C#N)C(=O)C(C)(C)[C@@H]4CC[C@@]3(C)[C@]1(C)CC2 [Compound 2, methyl 2-cyano-3,12-dioxooleana-1,9(11)dien-28-oate] | exhibits inhibitory activity against hGOAT; also recorded: most potent inhibition of hGOAT |  |  |  |
| CCNC(=O)[C@]12CCC(C)(C)C[C@H]1[C@H]1C(=O)C=C3[C@@]4(C)C=C(C#N)C(=O)C(C)(C)[C@@H]4CC[C@@]3(C)[C@]1(C)CC2 [Compound 3] | most potent inhibition of hGOAT | reversible hGOAT inhibition |  | time dependence of hGOAT inhibition (hGOAT [3]): time-dependent inhibition; IC50 against mGOAT relative to hGOAT (mGOAT): ~ 8 fold |
| CC1(C)CC[C@]2(C(=O)O)CC[C@]3(C)[C@H](C(=O)C=C4[C@@]5(C)C=C(C#N)C(=O)C(C)(C)[C@@H]5CC[C@]43C)[C@@H]2C1 [Compound 5] | lack of inhibition |  |  |  |
| C[C@H]1[C@H](C)CC[C@]2(C(=O)O)CC[C@]3(C)C(=CC[C@@H]4[C@@]5(C)CC[C@H](O)C(C)(C)[C@@H]5CC[C@]43C)[C@H]12 [Compound 6, ursolic acid] |  |  | negligible inhibition |  |
| CC1(C)CC[C@]2(C(=O)O)CC[C@]3(C)C(=CC[C@@H]4[C@@]5(C)CC[C@H](O)C(C)(C)[C@@H]5CC[C@]43C)[C@@H]2C1 [Compound 7, oleanic acid] |  |  | negligible inhibition |  |
| CC1(C)CC[C@]2(C)CC=C3[C@]4(C)CC[C@H]5C(C)(C)[C@@H](O)CC[C@]5(C)[C@H]4CC[C@@]3(C)[C@@H]2C1 [Compound 8, taraxerol] |  |  | fails to inhibit |  |
| C[C@]12CC[C@@H]3c4ccc(O)cc4CC[C@H]3[C@@H]1CCC2=O [Compound 15, estrone] | lack of hGOAT inhibition |  |  |  |
| O=C1C=CCCC1 [Compound 18, cyclohexenone] |  |  |  | inhibition of hGOAT activity (hGOAT [1]; at concentrations up to 1 mM): does not inhibit hGOAT activity |
| CCN1C(=O)C=CC1=O [NEM, N-ethylmaleimide] | efficiently inhibits hGOAT | irreversible hGOAT inhibition |  |  |
| [Dap^3]octanoyl-ghrelin (1-5)-NH2 |  | reversible inhibition |  |  |
